The source of these data is ChEMBL document CHEMBL4130607, “Sodium-Periodate-Mediated Harringtonine Derivatives and Their Antiproliferative Activity against HL-60 Acute Leukemia Cells” (J Nat Prod, 2018).

One series deals with HL-60. Nature of the series: Antiproliferative activity against human HL60 cells after 62 hrs by MTS assay. The series is classed as functional, cell-based. Conditions: HL-60, 62 h. In short, it runs like this:
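HL-60 cells kept in RPMI-1640 with 10% heat-inactivated FBS, penicillin/streptomycin, 37 °C, 5% CO2. Seeded at 2.0 × 10^4 cells/mL with increasing compound concentrations for 62 h. MTS reagent added, formazan absorbance read at 492/620 nm after 2 h. IC50 from linear regression of viability against log concentration. Mean ± SD of triplicate tests.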
For orientation: Tetrazolium dyes change colour on reduction, which living cells bring about.

Series [1] is described as follows: Drug uptake in human HL60 cells at 1 uM after 3 hrs by indirect competitive ELISA. The series is classed as ADME, cell-based. Conditions: hl-60, 3 h. In short, it runs like this:
(§1)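 HL-60 cells at 5.0 × 10^5 cells/mL were preincubated 1 h, then exposed to compound (final 1, 10 or 100 μM) for 3 h. Cells were washed three times in PBS and lysed in RIPA buffer on ice for 20 min. Cleared supernatant was run in icELISA: HT–HSA coated plate, competition with mAb 1D2, HRP anti-mouse IgG, ABTS, A405. Result given as ng per 5 × 10^6 cells and uptake rate %.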

Series [2] is described as follows: Drug uptake in human HL60 cells at 10 uM after 3 hrs by indirect competitive ELISA. The following applies: hl-60, 3 h. Format: ADME, cell-based. In short, it runs like this:
as §1
(An ELISA detects its analyte on a solid surface through an enzyme-linked reagent.)

The nature of series [3]: Drug uptake in human HL60 cells at 100 uM after 3 hrs by indirect competitive ELISA. The series is classed as ADME, cell-based. The following applies: hl-60, 3 h. In outline:
as §1

Molecules are shown by their SMILES. pIC50: −log10 of the molar value.

What is called pIC50 is −log10 of the IC50, conventionally taken in molar units. The low end stands for a high IC50, the high end for a low IC50. For `COC1=C[C@]23CCC(=O)N2CCc2cc4c(cc2[C@@H]3[C@@H]1OC(=O)[C@@](O)(CCC(C)(C)O)CC(=O)O)OCO4`, the pIC50 in the series with HL-60 is < 4.00. With `COC(=O)C[C@](O)(CCC(C)(C)O)C(=O)O[C@@H]1C(OC)=C[C@]23CCC(=O)N2CCc2cc4c(cc2[C@H]13)OCO4`, the pIC50 in the series with HL-60 is < 4.00. For the same compound, the Drug uptake in series [1] was determined as 0.09%; in series [2], 0.02%; in series [3], 0.02%. For `COC1=C[C@]23CCCN2C(=O)c2cc4c(cc2[C@@H]3[C@@H]1OC(=O)[C@@](O)(CCC(C)(C)O)CC(=O)O)OCO4`, the pIC50 in the series on HL-60 was < 4.00. Take `COC(=O)C[C@](O)(CCC(C)(C)O)C(=O)O[C@@H]1C(OC)=C[C@]23CCCN2C(=O)c2cc4c(cc2[C@H]13)OCO4`: the negative logarithm of the IC50 (pIC50) in the series on HL-60 was < 4.00.

In the case of `COC1=C[C@]23CCCN2CCc2cc4c(cc2[C@@H]3[C@@H]1OC(=O)[C@@](O)(CCC(C)(C)O)CC(=O)O)OCO4`, the pIC50 in the series on HL-60 was < 4.00. `COC1=C[C@]23CCCN2CCc2cc4c(cc2[C@@H]3[C@@H]1O)OCO4` [CEPHALOTAXINE]: the pIC50 in the series with HL-60 was 4.21. As for `COC(=O)C[C@](O)(CCC(C)(C)O)C(=O)O[C@@H]1C(OC)=C[C@]23CCCN2CCc2cc4c(cc2[C@H]13)OCO4` [HARRINGTONINE], the pIC50 in the series on HL-60 is 7.33. Further, the Drug uptake is reported as 3.34% in series [1], 0.61% in series [2] and 0.35% in series [3]. `COC(=O)C[C@](O)(CCCC(C)(C)O)C(=O)O[C@@H]1C(OC)=C[C@]23CCCN2CCc2cc4c(cc2[C@H]13)OCO4` [OMACETAXINE MEPESUCCINATE] showed a pIC50 in the series on HL-60 of 7.66.
